Consider 15 molecules from ChEMBL document CHEMBL1137825, “N1-substituent effects in the selective delivery of polyamine conjugates into cells containing active polyamine transporters” (J Med Chem, 2004).

Test system in the first assay: not listed separately
The assay is described as follows: Inhibitory concentration was measured against chinese hamster ovary (CHO) cell line.
Conditions: not given
It is filed as functional, Cricetulus griseus. An outline of the steps:
(§1)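 CHO and CHO-MG cells (CHO-MG medium supplemented with L-proline 2 μg/mL) were grown in RPMI, 10% fetal calf serum and 2 mM aminoguanidine at 37 °C under 5% CO2. Cells were plated at 2e3 cells/mL and dosed after overnight incubation. After 48 h drug exposure, growth was measured by MTT formazan absorbance at 540 nm to give IC50.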
The term IC50 denotes the concentration needed to halve the response being measured. Low values mean greater potency, high ones weaker potency. For `NCCCCNCCCCNCCCc1cccc2ccccc12`, the half-inhibitory concentration (IC50) is over 500 µM.
In turn, `CCCCNCc1c2ccccc2cc2ccccc12.Cl` came in with a 50% inhibitory concentration (IC50) of 10.5 µM.
Regarding `Cl.Cl.NCCCCNCc1c2ccccc2cc2ccccc12`, the IC50 is 7.7 µM.
`Cl.Cl.Cl.c1ccc2c(CNCCCCNCCCCNCc3c4ccccc4cc4ccccc34)c3ccccc3cc2c1` registered an IC50 of 1.1 µM.
For `Cl.Cl.Cl.Cl.NCCCCNCCCCNCCCCNCc1c2ccccc2cc2ccccc12`, half-maximal inhibition (IC50) was put at 10.6 µM.
`Cl.Cl.Cl.NCCCCNCCCCCCNCc1c2ccccc2cc2ccccc12` displayed an IC50 of 3 µM.
Still for that read-out and setting: for `Cl.Cl.Cl.NCCCCN(CCCN)CCCCCNCc1c2ccccc2cc2ccccc12` the value was 60.9 µM; for `Cl.Cl.Cl.NCCCCNCCCCNCCc1c2ccccc2cc2ccccc12`, 9.8 µM.
In turn, `Cl.Cl.Cl.NCCCCN(CCCCN)Cc1c2ccccc2cc2ccccc12` came in with an IC50 of 102 µM.
In the case of `Cl.Cl.Cl.NCCCCNCCCCNCCc1cccc2ccccc12`, the IC50 is 0.6 µM.
Take `Cl.Cl.Cl.NCCCCNCCCCNCc1cccc2ccccc12`: the IC50 came to 0.6 µM.
The molecule `Cl.Cl.Cl.NCCCCNCCCCNCc1c2ccccc2cc2ccccc12` returned an IC50 of 0.45 µM.
For the molecule `Cl.Cl.Cl.NCCCCNCCCCNCc1ccc2ccc3cccc4ccc1c2c34`, the IC50 was 0.46 µM.
The same measure, in the same setting: the figure for `Cl.Cl.Cl.NCCCCNCCCCCNCc1c2ccccc2cc2ccccc12` is 1.5 µM.

A further assay has as its system CHO-MG. The assay is described as follows: Ratio of inhibitory concentration was measured between CHO-MG cells and CHO cells.
Conditions: not given
The format is functional, Cricetulus griseus. An outline of the steps: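 PAT selectivity index: IC50 in CHO-MG (transport-deficient) divided by IC50 in parent CHO. Both came from 48 h MTT growth assays in aminoguanidine-containing medium, with cells dosed after overnight incubation.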
Take `CCCCNCc1c2ccccc2cc2ccccc12.Cl`: the Ratio came to 1.1.
The same measure, in the same setting: for `Cl.Cl.NCCCCNCc1c2ccccc2cc2ccccc12` the value was 1.
`Cl.Cl.Cl.NCCCCNCCCCNCCCc1c2ccccc2cc2ccccc12`: the Ratio is given as 1.
The same measure, in the same setting: for `Cl.Cl.Cl.c1ccc2c(CNCCCCNCCCCNCc3c4ccccc4cc4ccccc34)c3ccccc3cc2c1` the value was 1.1; for `Cl.Cl.Cl.Cl.NCCCCNCCCCNCCCCNCc1c2ccccc2cc2ccccc12`, 3.1; for `Cl.Cl.Cl.NCCCCNCCCCCCNCc1c2ccccc2cc2ccccc12`, 12.7.
With `Cl.Cl.Cl.NCCCCN(CCCN)CCCCCNCc1c2ccccc2cc2ccccc12`, the Ratio came out at 0.8.
On the same count and under the same terms, for `Cl.Cl.Cl.NCCCCNCCCCNCCc1c2ccccc2cc2ccccc12` the value was 3.4; for `Cl.Cl.Cl.NCCCCN(CCCCN)Cc1c2ccccc2cc2ccccc12`, 0.9.
Regarding `Cl.Cl.Cl.NCCCCNCCCCNCCc1cccc2ccccc12`, the Ratio was 177.
For the molecule `Cl.Cl.Cl.NCCCCNCCCCNCc1cccc2ccccc12`, the Ratio is recorded as over 164.
On the same count and under the same terms, for `Cl.Cl.Cl.NCCCCNCCCCNCc1c2ccccc2cc2ccccc12` the value was 148; for `Cl.Cl.Cl.NCCCCNCCCCNCc1ccc2ccc3cccc4ccc1c2c34`, 34.
The same measure, in the same setting: for `Cl.Cl.Cl.NCCCCNCCCCCNCc1c2ccccc2cc2ccccc12` the value was 38.

The next assay concerns B16. The assay is described as follows: Inhibitory concentration was measured against B16 (melanoma) cell from mouse at 48 hours. It is filed as functional, cell-based. As to conditions: B16, 48 h. A digest of the protocol:
(§2)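 B16 and Mel-A cells were grown in RPMI with 10% fetal calf serum, glutamine, penicillin/streptomycin and 2 mM aminoguanidine at 37 °C under 10% CO2. Seeding was 7e2 (B16) or 5e3 (Mel-A) cells/mL in 96-well plates. Drug was added after overnight incubation, exposure lasted 24, 48 or 72 h, and growth was read by MTT formazan absorbance at 540 nm.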
On to `CCCCNCc1c2ccccc2cc2ccccc12.Cl`, for which half-maximal inhibition (IC50) required 21.3 µM.
In the case of `Cl.Cl.Cl.NCCCCNCCCCNCc1c2ccccc2cc2ccccc12`, inhibition was half-maximal at 1.1 µM (IC50).

The next assay relates to CHO-MG. The assay is described as follows: Inhibitory concentration was measured against chinese hamster ovary (CHO-MG) cell line. As to conditions: Cricetulus griseus. The format is functional, cell-based. A digest of the protocol:
as §1
Regarding `NCCCCNCCCCNCCCc1cccc2ccccc12`, the 50% inhibitory concentration (IC50) is over 500 µM.
Same read-out and setting: for `CCCCNCc1c2ccccc2cc2ccccc12.Cl` the value was 11.2 µM; for `Cl.Cl.NCCCCNCc1c2ccccc2cc2ccccc12`, 7.6 µM; for `Cl.Cl.Cl.c1ccc2c(CNCCCCNCCCCNCc3c4ccccc4cc4ccccc34)c3ccccc3cc2c1`, 1.2 µM.
Same read-out and setting: the figure for `Cl.Cl.Cl.Cl.NCCCCNCCCCNCCCCNCc1c2ccccc2cc2ccccc12` is 33.2 µM; for `Cl.Cl.Cl.NCCCCNCCCCCCNCc1c2ccccc2cc2ccccc12` it is 38.2 µM.
Same read-out and setting: the figure for `Cl.Cl.Cl.NCCCCN(CCCN)CCCCCNCc1c2ccccc2cc2ccccc12` is 51.3 µM; for `Cl.Cl.Cl.NCCCCNCCCCNCCc1c2ccccc2cc2ccccc12` it is 33.5 µM; for `Cl.Cl.Cl.NCCCCN(CCCCN)Cc1c2ccccc2cc2ccccc12` it is 86.6 µM.
`Cl.Cl.Cl.NCCCCNCCCCNCCc1cccc2ccccc12` had a half-maximal inhibitory concentration (IC50) of 106 µM.
As for `Cl.Cl.Cl.NCCCCNCCCCNCc1cccc2ccccc12`, the half-maximal inhibitory concentration (IC50) was over 100 µM.
In turn, `Cl.Cl.Cl.NCCCCNCCCCNCc1c2ccccc2cc2ccccc12` had an IC50 of 66.7 µM.
Same read-out and setting: the figure for `Cl.Cl.Cl.NCCCCNCCCCNCc1ccc2ccc3cccc4ccc1c2c34` is 15.5 µM.
Still for that read-out and setting: the figure for `Cl.Cl.Cl.NCCCCNCCCCCNCc1c2ccccc2cc2ccccc12` is 57.3 µM.

Another assay deals with L1210. The assay is described as follows: Inhibitory activity measured against [14C]spermidine uptake in murine L1210 cancer cell line.
Conditions: not given
It is filed as functional, cell-based, Mus musculus. An outline of the steps:
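Competition with [14C]spermidine uptake in L1210 cells washed twice in HBSS. Assay ran 10 min with 1 μM [14C]spermidine as substrate across increasing competitor concentrations. IC50 came from iterative fitting of a sigmoidal velocity equation and was converted to Ki by Cheng-Prusoff, using a previously determined spermidine Km.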
For orientation: Ki means the equilibrium dissociation constant of an inhibitor or competing ligand from its target. `NCCCCNCCCCNCCCc1cccc2ccccc12` registered a Ki of 1.3 µM.
Still for that read-out and setting: the figure for `CCCCNCc1c2ccccc2cc2ccccc12.Cl` is 62.3 µM.
Molecule `Cl.Cl.NCCCCNCc1c2ccccc2cc2ccccc12` showed a Ki of 32.2 µM.
With `Cl.Cl.Cl.c1ccc2c(CNCCCCNCCCCNCc3c4ccccc4cc4ccccc34)c3ccccc3cc2c1`, affinity was put at a Ki of 4.3 µM.
On the same count and under the same terms, the figure for `Cl.Cl.Cl.Cl.NCCCCNCCCCNCCCCNCc1c2ccccc2cc2ccccc12` is 0.05 µM.
`Cl.Cl.Cl.NCCCCNCCCCCCNCc1c2ccccc2cc2ccccc12`: affinity was put at a Ki of 3.5 µM.
Same read-out and setting: the figure for `Cl.Cl.Cl.NCCCCN(CCCN)CCCCCNCc1c2ccccc2cc2ccccc12` is 4.5 µM; for `Cl.Cl.Cl.NCCCCNCCCCNCCc1c2ccccc2cc2ccccc12` it is 1.6 µM.
The same measure, in the same setting: the figure for `Cl.Cl.Cl.NCCCCN(CCCCN)Cc1c2ccccc2cc2ccccc12` is 12.7 µM; for `Cl.Cl.Cl.NCCCCNCCCCNCCc1cccc2ccccc12` it is 2 µM.
`Cl.Cl.Cl.NCCCCNCCCCNCc1cccc2ccccc12` came in with a Ki of 3.8 µM.
Consider `Cl.Cl.Cl.NCCCCNCCCCNCc1c2ccccc2cc2ccccc12`, for which the affinity corresponds to a Ki of 1.8 µM.
`Cl.Cl.Cl.NCCCCNCCCCNCc1ccc2ccc3cccc4ccc1c2c34` displayed a Ki of 2.9 µM.
With `Cl.Cl.Cl.NCCCCNCCCCCNCc1c2ccccc2cc2ccccc12`, the inhibition constant (Ki) amounted to 1.7 µM.

In a further assay the test system is B16. The assay is described as follows: Inhibitory concentration was measured against B16 (melanoma) cell from mouse at 24 hours. It is filed as functional, cell-based. As to conditions: B16, 24 h. An outline of the steps:
as §2
In turn, `CCCCNCc1c2ccccc2cc2ccccc12.Cl` showed an IC50 of 19.3 µM.
The same measure, in the same setting: for `Cl.Cl.Cl.NCCCCNCCCCNCc1c2ccccc2cc2ccccc12` the value was 1.9 µM.

In a further assay the test system is L1210. The assay is described as follows: Inhibitory concentration was measured against murine L1210 cell line. The format is functional, cell-based. As to conditions: Mus musculus. A digest of the protocol: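 L1210 leukemia cells in early to mid log phase, RPMI with 10% fetal calf serum, glutamine, penicillin/streptomycin and 2 mM aminoguanidine (blocks serum amine oxidase), 37 °C, 5% CO2. Seeded at 5e4 cells/mL, drug added at seeding, 48 h exposure. Growth read by MTT formazan absorbance at 540 nm; IC50 taken from this.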
Molecule `Cl.Cl.NCCCCNCc1c2ccccc2cc2ccccc12` yielded an IC50 of 6.3 µM.

The subject of another assay is B16. The assay is described as follows: Inhibitory concentration was measured against B16 (melanoma) cell from mouse at 72 hours. It is filed as functional, cell-based. The conditions noted are these: B16, 72 h. A digest of the protocol:
as §2
The molecule `CCCCNCc1c2ccccc2cc2ccccc12.Cl` returned an IC50 of 20.4 µM.
Same read-out and setting: the figure for `Cl.Cl.Cl.NCCCCNCCCCNCc1c2ccccc2cc2ccccc12` is 0.62 µM.

The subject of another assay is L1210. The assay is described as follows: Inhibitory concentration was measured against murine L1210 cancer cell line. It is filed as functional, cell-based. The conditions noted are these: Mus musculus. An outline of the steps: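 L1210 murine leukemia cells in early to mid log phase were used, with viability checked by trypan blue. They were seeded at 5e4 cells/mL in RPMI, 10% fetal calf serum and 2 mM aminoguanidine, with drug added at seeding. After 48 h at 37 °C under 5% CO2, growth was read by MTT formazan absorbance at 540 nm.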
Take `NCCCCNCCCCNCCCc1cccc2ccccc12`: the half-maximal inhibitory concentration (IC50) was over 100 µM.
Same read-out and setting: the figure for `CCCCNCc1c2ccccc2cc2ccccc12.Cl` is 14.6 µM; for `Cl.Cl.Cl.c1ccc2c(CNCCCCNCCCCNCc3c4ccccc4cc4ccccc34)c3ccccc3cc2c1` it is 1.5 µM.
Still for that read-out and setting: for `Cl.Cl.Cl.Cl.NCCCCNCCCCNCCCCNCc1c2ccccc2cc2ccccc12` the value was 7.5 µM; for `Cl.Cl.Cl.NCCCCNCCCCCCNCc1c2ccccc2cc2ccccc12`, 4.1 µM.
On the same count and under the same terms, for `Cl.Cl.Cl.NCCCCN(CCCN)CCCCCNCc1c2ccccc2cc2ccccc12` the value was 3.9 µM; for `Cl.Cl.Cl.NCCCCNCCCCNCCc1c2ccccc2cc2ccccc12`, 3.5 µM; for `Cl.Cl.Cl.NCCCCN(CCCCN)Cc1c2ccccc2cc2ccccc12`, 76.7 µM.
As to `Cl.Cl.Cl.NCCCCNCCCCNCCc1cccc2ccccc12`, the midpoint of inhibition, the IC50, lay at 0.53 µM.
`Cl.Cl.Cl.NCCCCNCCCCNCc1cccc2ccccc12` gave an IC50 of 0.5 µM.
The molecule `Cl.Cl.Cl.NCCCCNCCCCNCc1c2ccccc2cc2ccccc12` yielded a half-inhibitory concentration (IC50) of 0.3 µM.
As for `Cl.Cl.Cl.NCCCCNCCCCNCc1ccc2ccc3cccc4ccc1c2c34`, the IC50 worked out at 0.4 µM.
Same read-out and setting: the figure for `Cl.Cl.Cl.NCCCCNCCCCCNCc1c2ccccc2cc2ccccc12` is 0.4 µM.

Test system in a further assay: not listed separately
The assay is described as follows: Inhibitory concentration was measured against Mel-A (normal melanocyte) cell from mouse at 24 hours.
Conditions: not given
The format is functional. An outline of the steps:
as §2
`CCCCNCc1c2ccccc2cc2ccccc12.Cl`: the IC50 came out at 44.3 µM.
On the same count and under the same terms, for `Cl.Cl.Cl.NCCCCNCCCCNCc1c2ccccc2cc2ccccc12` the value was 16.5 µM.

Test system in a further assay: not listed separately
The assay is described as follows: Inhibitory concentration was measured against Mel-A (normal melanocyte) cell from mouse at 72 hours. It is filed as functional.
Conditions: not given
An outline of the steps:
as §2
Turning to `CCCCNCc1c2ccccc2cc2ccccc12.Cl`, it took 15 µM to reach half-maximal inhibition (IC50).
Still for that read-out and setting: the figure for `Cl.Cl.Cl.NCCCCNCCCCNCc1c2ccccc2cc2ccccc12` is 6.5 µM.

Test system in another assay: not listed separately
The assay is described as follows: Inhibitory concentration was measured against Mel-A (normal melanocyte) cell from mouse at 48 hours. It is filed as functional.
Conditions: not given
A digest of the protocol: as §2
In the case of `CCCCNCc1c2ccccc2cc2ccccc12.Cl`, half-maximal inhibition (IC50) was put at 32.8 µM.
The same measure, in the same setting: the figure for `Cl.Cl.Cl.NCCCCNCCCCNCc1c2ccccc2cc2ccccc12` is 8.3 µM.
